From the M2OR odorant receptor database
Changes are numbered by the printed parent chain.

tested on: T1, OR2W1; settings: stereoisomer not certain
T1 sequence (whole entry): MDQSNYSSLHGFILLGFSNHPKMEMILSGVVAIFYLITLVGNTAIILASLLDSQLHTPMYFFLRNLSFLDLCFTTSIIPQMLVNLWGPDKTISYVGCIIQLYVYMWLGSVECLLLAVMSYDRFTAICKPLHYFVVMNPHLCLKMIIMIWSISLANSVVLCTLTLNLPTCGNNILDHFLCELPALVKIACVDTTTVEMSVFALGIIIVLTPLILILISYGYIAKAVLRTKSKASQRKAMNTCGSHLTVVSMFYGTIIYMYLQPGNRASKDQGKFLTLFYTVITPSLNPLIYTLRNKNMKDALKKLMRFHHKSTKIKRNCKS
Summary of the method: (§1)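 Transient luciferase assays in mammalian cell lines were common, though methods varied by source. The values come from published papers and their supplementary material, with extra details from the original authors when needed. Responsive refers to a measured signal the original authors judged statistically different from baseline, and non-responsive (inactive) to the remainder.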
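Further: active if original authors judged signal statistically different from baseline.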

| SMILES | odorant receptor agonist call |
| --- | --- |
| OCC=Cc1ccccc1 | active |
| CCC(C)COC(C)=O (stereo not drawn) | active |
| C=C(C)C1CC=C(C)CC1 (stereo not drawn) | active |
| CCc1ccc(O)cc1 | active |
| CCCCCC(C)O (stereo not drawn) | active |
| O=c1ccc2ccccc2o1 | active |
| CCC(C)CO (stereo not drawn) | active |
| CCCC(=O)OC | active |
| CCCCC=CC=CC=O | active |
| CCCSSSC | active |
| CCCCCCCC(=O)OCC | active |
| CCC=CCCC=CCO | active |
| CCOC(=O)c1ccccc1 | active |
| CCCC(S)CCO (stereo not drawn) | active |
| OCCCc1ccccc1 | active |
| CCCCCCCCCC(=O)OCC | active |
| OCCc1ccccc1 | active |
| CCCCCCCC1CCC(=O)O1 (stereo not drawn) | active |
| CCCSSCCC | active |
| CC(=O)OCCc1ccccc1 | active |

tested on: T2, OR2W1; settings: stereoisomer not certain
T2 sequence (whole entry): T1 sequence (whole entry) with M81V, N296D
Summary of the method: as §1

| SMILES | odorant receptor agonist call |
| --- | --- |
| OCC=Cc1ccccc1 | active |
| CCC(C)COC(C)=O (stereo not drawn) | active |
| C=C(C)C1CC=C(C)CC1 (stereo not drawn) | active |
| CCc1ccc(O)cc1 | active |
| CCCCCC(C)O (stereo not drawn) | active |
| O=c1ccc2ccccc2o1 | inactive |
| CCC(C)CO (stereo not drawn) | active |
| CCCC(=O)OC | active |
| CCCCC=CC=CC=O | active |
| CCCSSSC | active |
| CCCCCCCC(=O)OCC | inactive |
| CCC=CCCC=CCO | active |
| CCOC(=O)c1ccccc1 | active |
| CCCC(S)CCO (stereo not drawn) | inactive |
| OCCCc1ccccc1 | active |
| CCCCCCCCCC(=O)OCC | active |
| OCCc1ccccc1 | inactive |
| CCCCCCCC1CCC(=O)O1 (stereo not drawn) | active |
| CCCSSCCC | inactive |
| CC(=O)OCCc1ccccc1 | active |
| CC(C)=CCCC(C)=CCO | inactive |

target: T3, OR2W3 (Homo sapiens) (UniProt Q7Z3T1); settings: stereoisomer not certain
T3 sequence (whole entry): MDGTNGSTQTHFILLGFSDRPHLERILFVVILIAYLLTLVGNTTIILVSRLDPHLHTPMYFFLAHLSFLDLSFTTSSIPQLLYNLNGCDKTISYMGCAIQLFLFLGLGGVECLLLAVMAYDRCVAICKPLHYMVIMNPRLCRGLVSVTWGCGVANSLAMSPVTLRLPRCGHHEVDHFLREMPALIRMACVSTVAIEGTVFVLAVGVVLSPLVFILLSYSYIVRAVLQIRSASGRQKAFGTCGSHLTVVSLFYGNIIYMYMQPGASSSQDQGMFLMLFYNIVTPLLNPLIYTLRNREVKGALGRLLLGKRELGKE
Summary of the method: as §1

| SMILES | odorant receptor agonist call |
| --- | --- |
| CCCCCCCCO | inactive |
| CCCCC(=O)C(C)=O | inactive |
| CCCCCCCCCCCCCC(=O)OC | inactive |
| CC1=CCC2CC1C2(C)C (stereo not drawn) | inactive |
| C=C(C)C1CC=C(C)CC1 (stereo not drawn) | inactive |
| CC(=O)O | inactive |
| CCCCCCCCCCCC(=O)OCC | inactive |
| CCCCCCCCCCCCCCCC(=O)OC | inactive |
| CCCCCCCCCCCCCCC(=O)O | inactive |
| O=c1ccc2ccccc2o1 | inactive |
| CCC(C)CO (stereo not drawn) | inactive |
| CCCCCCCC(=O)OCC | inactive |
| CCC(=O)O | inactive |
| CCCCCCCCCC(=O)OCC | inactive |
| Cc1ccc(C(C)C)cc1 | inactive |
| C=C1CCC2CC1C2(C)C (stereo not drawn) | inactive |
| CCCO | inactive |
| CC(C)=CCCC(C)=CCO | inactive |

target: T4, OR3A1 (Homo sapiens) (UniProt P47881); settings: stereoisomer not certain
T4 sequence (whole entry): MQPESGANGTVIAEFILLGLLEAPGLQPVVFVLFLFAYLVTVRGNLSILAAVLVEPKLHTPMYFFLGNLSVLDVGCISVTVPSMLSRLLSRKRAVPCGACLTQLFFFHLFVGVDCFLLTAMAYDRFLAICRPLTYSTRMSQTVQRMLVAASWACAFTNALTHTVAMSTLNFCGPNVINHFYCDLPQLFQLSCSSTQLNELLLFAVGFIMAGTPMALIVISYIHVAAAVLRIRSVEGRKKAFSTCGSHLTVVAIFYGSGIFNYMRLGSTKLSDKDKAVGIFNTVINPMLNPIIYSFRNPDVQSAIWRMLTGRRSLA
Summary of the method: as §1

| SMILES | odorant receptor agonist call |
| --- | --- |
| OCC=Cc1ccccc1 | inactive |
| CC(C)CC=O | inactive |
| CCCCCC1=C(C)CCC1=O | active |
| OCCc1ccccc1 | inactive |
